Results: ChEMBL document CHEMBL3217724, “Synthesis and evaluation of a series of benzothiophene acrylonitrile analogs as anticancer agents” (Medchemcomm, 2013)
The source made the active and inactive calls. The calls are words filed in the database; no cut-off is given here.

Legend:
[1] = system: PC-3; assay: Induction of beta tubulin de-stabilization in human PC3 cells at 10 nM after 24 hrs by DAPI-staining based immunofluorescence assay; format: cell-based
Outline: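 PC3 cells were treated for 24 hours with the test agent at 1, 10 or 100 nM, or with 10 nM docetaxel or vinblastine as stabilizing and destabilizing references. Cells were immunostained for beta-tubulin (green) with DAPI nuclear counterstain (blue) and the microtubule staining pattern imaged.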

[2] = system: LLC-PK1; assay: Resistance factor, ratio of GI50 for pig LLC-PK1 cells expressing MDR1 to GI50 for pig LLC-PK1 cells; parameters: species or system Sus scrofa
Outline: (§1)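 Porcine epithelial L-MDR1 (P-gp expressing) cells and their non-expressing parent line were exposed to compound for 72 h. Viability was read with AlamarBlue dye and GI50 derived. P-gp expression was verified by Western blot with β-actin as loading control. The resistance ratio compares GI50 in MDR1 versus parent cells.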

[3] = system: LLC-PK1; assay: Growth inhibition of pig LLC-PK1 cells expressing MDR1 by Alamar Blue assay; format: functional; conditions: Sus scrofa; outline: as §1
[4] = Growth inhibition of pig LLC-PK1 cells by Alamar Blue assay; format: cell-based, Sus scrofa
Outline: (§2)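 Cell viability was read with AlamarBlue dye in 96-well format and GI50 values derived, to assess P-gp effects. Cells were P-gp-expressing NCI/ADR-Res ovarian cancer cells and L-MDR1 porcine epithelial cells, each with its non-expressing parent line. P-gp expression was confirmed by Western blot with β-actin as loading control. Resistance is the GI50 in the P-gp line over the GI50 in the parent line.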

[5] = system: OVCAR-8; assay: Resistance factor, ratio of GI50 for P-gp expressing NCI-ADR-RES cells to GI50 for human OVCAR8 cells; format: functional; outline: as §2
[6] = Growth inhibition of P-gp expressing human NCI-ADR-RES cells by Alamar Blue assay; format: functional
Outline: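 72-h cytotoxicity in 96-well plates with AlamarBlue viability dye, giving GI50. Line 1 uses docetaxel-resistant PC3 prostate cells (PC3-DR), and line 2 uses NCI/ADR-Res ovarian cells. P-gp expression in both was confirmed by Western blot, with β-actin as the loading control.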

[7] = Growth inhibition of human OVCAR8 cells by Alamar Blue assay; format: functional; conditions: OVCAR-8; outline: as §2
[8] = system: PC-3; assay: Growth inhibition of human PC3 cells after 72 hrs by Alamar Blue assay; format: functional; conditions: PC-3, 72 h
Outline: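 PC3 prostate cancer cells and docetaxel-resistant PC3-DR cells were exposed to drug for 72 hours in 96-well format. Viability was read with AlamarBlue dye and GI50 derived. Resistance is the GI50 in PC3-DR over the GI50 in parental PC3.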

[9] = biological target: Tubulin (Homo sapiens) (UniProt P68371+Q9H4B7+P0DPH7+P68366+Q13509+Q71U36+P04350+Q3ZCM7+P07437+P68363+Q9BQE3+Q6PEY2+Q13885+Q9BVA1+Q9BUF5); conditions: 5 uM

CC[C@]1(O)C[C@@H]2CN(CCc3c([nH]c4ccccc34)[C@@](C(=O)OC)(c3cc4c(cc3OC)N(C)[C@H]3[C@@](O)(C(=O)OC)[C@H](OC(C)=O)[C@]5(CC)C=CCN6CC[C@]43[C@@H]65)C2)C1 [VINBLASTINE]
Activity [1]: Active
RatioGI50 [2]: 58
GI50 [3]: 86.8 nM
GI50 [4]: 1.5 nM
RatioGI50 [5]: 500
GI50 [6]: 1400 nM
GI50 [7]: 2.8 nM
GI50 [8]: 5.2 nM
inhibition [9]: Active
